Assay results as given in ChEMBL document CHEMBL1121867, “Inhibition of separated forms of cyclic nucleotide phosphodiesterase from pig coronary arteries by 1,3-disubstituted and 1,3,8-trisubstituted xanthines” (J Med Chem, 1981).

Legend:
[1] = species: Sus scrofa; test: Inhibition of pig coronary artery phosphodiesterase peak I cGMP specific and calmodulin sensitive; details: concentration not given here
Outline: (§1)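 Separated peak I and peak II phosphodiesterase forms prepared from pig coronary arteries. Hydrolysis of 1 µM cyclic nucleotide substrate was measured at 30 °C for 30 min, with enzyme diluted to give 10-20% hydrolysis without inhibitor. Compounds were added from 30% Me2SO, giving 3% Me2SO final in all tubes, including controls and blanks. I50 was read from concentration-inhibition curves over 10^-7 to 10^-4 M, or to 10^-3 M if soluble.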

[2] = species: Sus scrofa; test: Inhibition of Peak II phosphodiesterase from pig coronary arteries at 100 uM
[3] = Inhibition of Peak I phosphodiesterase from pig coronary arteries; design: species or system Sus scrofa; details: read-out: I50; outline: as §1
[4] = Inhibition of pig coronary artery cAMP-specific phosphodiesterase; design: species or system Sus scrofa; details: read-out: I50
Outline: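 Separated peak I and peak II phosphodiesterase forms prepared from pig coronary arteries. Compounds were added from 30% Me2SO, giving 3% Me2SO final in all tubes, including controls and blanks. I50 was read from concentration-inhibition curves over 10^-7 to 10^-4 M, or to 10^-3 M if soluble.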

[5] = species: Sus scrofa; test: Inhibition of pig coronary artery phosphodiesterase peak I cGMP specific and calmodulin sensitive at 100 uM
[6] = species: Sus scrofa; test: Inhibition of pig coronary artery phosphodiesterase peak II cyclic AMP specific at 100 uM

| Structure (SMILES) | inhibition [2] [%] | IC50 [3] [µM] | further results |
| --- | --- | --- | --- |
| CC(C)Cn1c(=O)n(CC(=O)O)c(=O)c2[nH]cnc21 | 1.9 | – | inhibition [1]: 2.4% |
| CC(C)=CCc1nc2c([nH]1)c(=O)n(C)c(=O)n2CC(C)C | 21 | 6.3 | – |
| CC(C)Cn1c(=O)n(C)c(=O)c2[nH]c(CCCO)nc21 | 29 | 11 | – |
| C=C(C)Cn1c(=O)n(C)c(=O)c2nc[nH]c21 | – | 10 | IC50 [4]: 36 µM |
| COCc1nc2c([nH]1)c(=O)n(C)c(=O)n2CC(C)C | – | 5.2 | IC50 [4]: 212 µM |
| CNc1nc2c(=O)n(C)c(=O)n(CC(C)C)c2[nH]1 | 39 | 1.2 | – |
| CC(=O)OCCn1c(=O)n(C)c(=O)c2nc[nH]c21 | 27 | – | inhibition [5]: 43% |
| Cn1c(=O)c2nc[nH]c2n(C)c1=O [THEOPHYLLINE] | – | 100 | – |
| CC(C)Cn1c(=O)n(C)c(=O)c2[nH]c(CCC(=O)O)nc21 | 12 | 45 | – |
| CC(C)Cn1c(=O)n(C)c(=O)c2[nH]c(N(C)C)nc21 | 33 | 1.6 | – |
| CC(C)CCn1c(=O)c2[nH]cnc2n(CC(C)C)c1=O | – | 86 | IC50 [4]: 17 µM |
| CC(C)Cn1c(=O)n(C)c(=O)c2[nH]c(CCl)nc21 | 28 | 8.9 | – |
| C=C(C)Cn1c(=O)n(CCC(C)C)c(=O)c2nc[nH]c21 | 42 | – | inhibition [5]: 38% |
| CC(C)Cn1c(=O)n(C)c(=O)c2[nH]c(CO)nc21 | – | 9.4 | IC50 [4]: 283 µM |
| COC(=O)CCc1nc2c(=O)n(C)c(=O)n(CC(C)C)c2[nH]1 | 30 | 9.8 | – |
| C=CCn1c(=O)n(C)c(=O)c2nc[nH]c21 | – | 25 | IC50 [4]: 52 µM |
| CC(C)Cn1c(=O)n(C)c(=O)c2[nH]nnc21 | – | – | inhibition [5]: 35%; inhibition [6]: 1% |
| Cn1c(=O)c2nc[nH]c2n(CCO)c1=O | 23 | – | inhibition [5]: 30% |
| COC(=O)Cn1c(=O)c2nc[nH]c2n(CC(C)C)c1=O | 40 | – | inhibition [5]: 26% |
